Data published in ChEMBL document CHEMBL1138269, “Antimicrobial lexitropsins containing amide, amidine, and alkene linking groups” (J Med Chem, 2007).
In brackets after ≈: the same amount, converted by molar mass.

Experiments:
Format in all cases: functional
Staphylococcus aureus [1] = assay: Antibacterial activity against methicillin-resistant Staphylococcus aureus clinical isolate 2
Method in brief: (§1)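 Broth microdilution MIC against clinical S. aureus isolates (incl. MRSA), run per NCCLS guidelines in 96-well plates. Test sample dissolved in sterile water to a 200 µg mL-1 working concentration, then doubling dilutions in Mueller-Hinton broth. Incubated at 37 °C, growth read visually plus resazurin indicator. MIC reported in µg/mL.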

Staphylococcus aureus [2] = assay: Antibacterial activity against methicillin-resistant Staphylococcus aureus clinical isolate 4; method in brief: as §1
Candida albicans = assay: Antifungal activity against Candida albicans NCPF 3179; conditions: Candida albicans; read-out: MIC
Method in brief: (§2)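 Antifungal microdilution in Sabouraud broth. Test sample at 200 µg mL-1 working solution in sterile water was serially doubled down successive rows. Incubation was at 25 °C, followed by visual growth check and addition of resazurin indicator. Read-out is MIC in µg mL-1.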

[3] = test system: Mycolicibacterium fortuitum; assay: Antibacterial activity against Mycobacterium fortuitum NCTC 10394
Method in brief: (§3)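 Broth microdilution in Mueller-Hinton broth. Samples were dissolved in sterile water to 200 µg mL-1 as the working solution and doubling dilutions were made across rows. Plates were incubated at 37 °C and inspected visually, with resazurin added as growth indicator. MIC reported in µg mL-1.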

Staphylococcus aureus [4] = assay: Antibacterial activity against methicillin-resistant Staphylococcus aureus clinical isolate 5; method in brief: as §1
Staphylococcus aureus [5] = assay: Antibacterial activity against methicillin-resistant Staphylococcus aureus clinical isolate 3; method in brief: as §1
Staphylococcus aureus [6] = assay: Antibacterial activity against methicillin-resistant Staphylococcus aureus clinical isolate 1; method in brief: as §1
Staphylococcus aureus [7] = assay: Antibacterial activity against methicillin-sensitive Staphylococcus aureus NCTC 6571; method in brief: as §3
Aspergillus niger = assay: Antifungal activity against Aspergillus niger IMI 149007; method in brief: as §2
Enterococcus faecalis = assay: Antibacterial activity against Streptococcus faecalis NCTC 775; method in brief: as §3
[8] = Staphylococcus aureus, NCTC 6571, read-out: MIC
[9] = Enterococcus faecalis, NCTC 775, read-out: MIC

`CC(C)c1sc(NC(=O)c2cc(NC(=O)c3cc(NC=O)cn3C)cn2C)nc1C(=O)NCCN1CCOCC1` gave an MIC (Staphylococcus aureus [1]) of over 64 mg/L, an MIC (Staphylococcus aureus [2]) of 64 mg/L (≈ 112 µM) and an MIC (Candida albicans) of over 50 mg/L. For the same compound, the MIC [3] was over 50 mg/L, the MIC (Staphylococcus aureus [4]) was 64 mg/L (≈ 112 µM) and the MIC (Staphylococcus aureus [5]) was 64 mg/L (≈ 112 µM). The MIC (Staphylococcus aureus [6]) was 32 mg/L (≈ 56.1 µM), the MIC (Staphylococcus aureus [7]; [8]) was 13 mg/L (≈ 22.8 µM) and the MIC (Aspergillus niger) was over 50 mg/L. For the same compound, the MIC (Enterococcus faecalis; [9]) was 25 mg/L (≈ 43.8 µM).
`COc1cccc(C(=O)Nc2cc(C(=O)Nc3cc(C(=O)Nc4nc(C(=O)NCCCN(C)C)c(C(C)C)s4)n(C)c3)n(C)c2)c1` gave an MIC (Staphylococcus aureus [1]) of 32 mg/L (≈ 49.3 µM), an MIC (Staphylococcus aureus [2]) of 32 mg/L (≈ 49.3 µM) and an MIC (Candida albicans) of over 50 mg/L. The MIC [3] was over 50 mg/L, the MIC (Staphylococcus aureus [4]) was 32 mg/L (≈ 49.3 µM) and the MIC (Staphylococcus aureus [5]) was 32 mg/L (≈ 49.3 µM). For the same compound, the MIC (Staphylococcus aureus [6]) was 16 mg/L (≈ 24.7 µM), the MIC (Staphylococcus aureus [7]; [8]) was 25 mg/L (≈ 38.5 µM) and the MIC (Aspergillus niger) was over 50 mg/L. For the same compound, the MIC (Enterococcus faecalis; [9]) was 25 mg/L (≈ 38.5 µM).
With `COc1cccc(/C=C/c2cc(C(=O)Nc3cc(C(=O)Nc4cc(C(=O)NCCCN(C)C)n(C)c4)n(C)c3)n(C)c2)c1` the MIC (Staphylococcus aureus [1]) was 32 mg/L (≈ 54.6 µM), the MIC (Staphylococcus aureus [2]) was 32 mg/L (≈ 54.6 µM) and the MIC (Candida albicans) was 50 mg/L (≈ 85.4 µM). The MIC [3] was over 50 mg/L, the MIC (Staphylococcus aureus [4]) was 32 mg/L (≈ 54.6 µM) and the MIC (Staphylococcus aureus [5]) was 32 mg/L (≈ 54.6 µM). It also gave an MIC (Staphylococcus aureus [6]) of 32 mg/L (≈ 54.6 µM), an MIC (Staphylococcus aureus [7]; [8]) of over 50 mg/L and an MIC (Aspergillus niger) of over 50 mg/L. It also gave an MIC (Enterococcus faecalis; [9]) of 25 mg/L (≈ 42.7 µM).
Compound `CC(C)CCc1sc(NC(=O)c2cc3ccccc3cn2)nc1C(=O)Nc1cc(C(=O)NCCCN(C)C)n(C)c1` has an MIC (Staphylococcus aureus [1]) of 32 mg/L (≈ 55.6 µM), an MIC (Staphylococcus aureus [2]) of 32 mg/L (≈ 55.6 µM) and an MIC (Candida albicans) of over 50 mg/L. It also gave an MIC [3] of over 50 mg/L, an MIC (Staphylococcus aureus [4]) of 32 mg/L (≈ 55.6 µM) and an MIC (Staphylococcus aureus [5]) of 32 mg/L (≈ 55.6 µM). It also gave an MIC (Staphylococcus aureus [6]) of 32 mg/L (≈ 55.6 µM), an MIC (Staphylococcus aureus [7]; [8]) of over 50 mg/L and an MIC (Aspergillus niger) of over 50 mg/L. For the same compound, the MIC (Enterococcus faecalis; [9]) was over 50 mg/L.
For `Cn1cc(NC(=O)c2cc(NC(=O)c3cc(/C=C/c4cnc5ccccc5c4)cn3C)cn2C)cc1C(=O)NCCN1CCOCC1`, the MIC (Staphylococcus aureus [1]) was over 64 mg/L, the MIC (Staphylococcus aureus [2]) was over 64 mg/L and the MIC (Candida albicans) was over 50 mg/L. It also gave an MIC [3] of over 50 mg/L, an MIC (Staphylococcus aureus [4]) of 16 mg/L (≈ 25.2 µM) and an MIC (Staphylococcus aureus [5]) of over 64 mg/L. The MIC (Staphylococcus aureus [6]) was 4 mg/L (≈ 6.3 µM), the MIC (Staphylococcus aureus [7]; [8]) was over 50 mg/L and the MIC (Aspergillus niger) was over 50 mg/L. It also gave an MIC (Enterococcus faecalis; [9]) of over 50 mg/L.
For `CC(=N)Nc1cc(C(=O)Nc2cc(C(=O)Nc3cc(C(=O)NCCCN4CCOCC4)n(C)c3)n(C)c2)n(C)c1`, the MIC (Staphylococcus aureus [1]) was over 64 mg/L, the MIC (Staphylococcus aureus [2]) was over 64 mg/L and the MIC (Candida albicans) was over 50 mg/L. For the same compound, the MIC [3] was over 50 mg/L, the MIC (Staphylococcus aureus [4]) was over 64 mg/L and the MIC (Staphylococcus aureus [5]) was over 64 mg/L. It also gave an MIC (Staphylococcus aureus [6]) of over 64 mg/L, an MIC (Staphylococcus aureus [7]; [8]) of over 50 mg/L and an MIC (Aspergillus niger) of over 50 mg/L. The MIC (Enterococcus faecalis; [9]) was over 50 mg/L.
`COc1cccc(/C=C/c2cccc(C(=O)Nc3cc(C(=O)Nc4nc(C(=O)NCCCN(C)C)c(CCC(C)C)s4)n(C)c3)c2)c1` showed an MIC (Staphylococcus aureus [1]) of 32 mg/L (≈ 48.7 µM), an MIC (Staphylococcus aureus [2]) of 32 mg/L (≈ 48.7 µM) and an MIC (Candida albicans) of over 50 mg/L. For the same compound, the MIC [3] was over 50 mg/L, the MIC (Staphylococcus aureus [4]) was 32 mg/L (≈ 48.7 µM) and the MIC (Staphylococcus aureus [5]) was 32 mg/L (≈ 48.7 µM). The MIC (Staphylococcus aureus [6]) was 32 mg/L (≈ 48.7 µM), the MIC (Staphylococcus aureus [7]; [8]) was over 50 mg/L and the MIC (Aspergillus niger) was over 50 mg/L. For the same compound, the MIC (Enterococcus faecalis; [9]) was over 50 mg/L.
`CC(=N)Nc1cc(C(=O)Nc2cc(C(=O)Nc3nc(C(=O)NCCN4CCOCC4)c(C(C)C)s3)n(C)c2)n(C)c1` gave an MIC (Staphylococcus aureus [1]) of over 64 mg/L, an MIC (Staphylococcus aureus [2]) of over 64 mg/L and an MIC (Candida albicans) of over 50 mg/L. For the same compound, the MIC [3] was over 50 mg/L, the MIC (Staphylococcus aureus [4]) was over 64 mg/L and the MIC (Staphylococcus aureus [5]) was over 64 mg/L. For the same compound, the MIC (Staphylococcus aureus [6]) was 64 mg/L (≈ 110 µM), the MIC (Staphylococcus aureus [7]; [8]) was over 50 mg/L and the MIC (Aspergillus niger) was over 50 mg/L. The MIC (Enterococcus faecalis; [9]) was over 50 mg/L.
In the case of `COc1cccc(C(=N)Nc2cc(C(=O)Nc3cc(C(=O)Nc4cc(C(=O)NCCc5ccccn5)n(C)c4)n(C)c3)n(C)c2)c1`, the MIC (Staphylococcus aureus [1]) was over 64 mg/L, the MIC (Staphylococcus aureus [2]) was over 64 mg/L and the MIC (Candida albicans) was over 50 mg/L. The MIC [3] was over 50 mg/L, the MIC (Staphylococcus aureus [4]) was over 64 mg/L and the MIC (Staphylococcus aureus [5]) was over 64 mg/L. The MIC (Staphylococcus aureus [6]) was over 64 mg/L, the MIC (Staphylococcus aureus [7]; [8]) was 50 mg/L (≈ 80.4 µM) and the MIC (Aspergillus niger) was over 50 mg/L. For the same compound, the MIC (Enterococcus faecalis; [9]) was over 50 mg/L.
`Cn1cc(NC(=O)c2cc(NC(=O)c3cc(NC(=O)c4cccc(Cl)c4)cn3C)cn2C)cc1C(=O)NCCc1ccccn1` showed an MIC (Staphylococcus aureus [1]) of over 64 mg/L, an MIC (Staphylococcus aureus [2]) of over 64 mg/L and an MIC (Candida albicans) of over 50 mg/L. For the same compound, the MIC [3] was over 50 mg/L, the MIC (Staphylococcus aureus [4]) was over 64 mg/L and the MIC (Staphylococcus aureus [5]) was over 64 mg/L. For the same compound, the MIC (Staphylococcus aureus [6]) was over 64 mg/L, the MIC (Staphylococcus aureus [7]; [8]) was over 50 mg/L and the MIC (Aspergillus niger) was over 50 mg/L. For the same compound, the MIC (Enterococcus faecalis; [9]) was over 50 mg/L.
`CSc1ccc(/C=C/c2ccc3cc(C(=O)Nc4cc(C(=O)Nc5cc(C(=O)NCCN6CCOCC6)n(C)c5)n(C)c4)ccc3n2)cc1` was tested, and the MIC (Staphylococcus aureus [1]) was over 64 mg/L, the MIC (Staphylococcus aureus [2]) was over 64 mg/L and the MIC (Candida albicans) was over 50 mg/L. The MIC [3] was over 50 mg/L, the MIC (Staphylococcus aureus [4]) was over 64 mg/L and the MIC (Staphylococcus aureus [5]) was over 64 mg/L. It also gave an MIC (Staphylococcus aureus [6]) of 4 mg/L (≈ 5.9 µM), an MIC (Staphylococcus aureus [7]; [8]) of over 50 mg/L and an MIC (Aspergillus niger) of over 50 mg/L. It also gave an MIC (Enterococcus faecalis; [9]) of over 50 mg/L.
In the case of `COc1cccc(C(=N)Nc2cc(C(=O)Nc3cc(C(=O)Nc4cc(C(=O)NCCCN5CCOCC5)n(C)c4)n(C)c3)n(C)c2)c1`, the MIC (Staphylococcus aureus [1]) was over 64 mg/L, the MIC (Staphylococcus aureus [2]) was over 64 mg/L and the MIC (Candida albicans) was over 50 mg/L. It also gave an MIC [3] of over 50 mg/L, an MIC (Staphylococcus aureus [4]) of over 64 mg/L and an MIC (Staphylococcus aureus [5]) of over 64 mg/L. It also gave an MIC (Staphylococcus aureus [6]) of over 64 mg/L, an MIC (Staphylococcus aureus [7]; [8]) of over 50 mg/L and an MIC (Aspergillus niger) of over 50 mg/L. It also gave an MIC (Enterococcus faecalis; [9]) of over 50 mg/L.
In the case of `Cn1cc(NC(=O)c2cc(NC(=O)c3ccc(/C=C/c4nc5ccccc5o4)cc3)cn2C)cc1C(=O)NCCN1CCOCC1` (stereo in doubt; 79), the MIC (Staphylococcus aureus [1]) was 16 mg/L (≈ 25.7 µM), the MIC (Staphylococcus aureus [2]) was 1 mg/L (≈ 1.61 µM) and the MIC (Candida albicans) was over 50 mg/L. The MIC [3] was over 50 mg/L, the MIC (Staphylococcus aureus [4]) was 1 mg/L (≈ 1.61 µM) and the MIC (Staphylococcus aureus [5]) was 1 mg/L (≈ 1.61 µM). For the same compound, the MIC (Staphylococcus aureus [6]) was 1 mg/L (≈ 1.61 µM), the MIC (Staphylococcus aureus [7]) was 13 mg/L (≈ 20.9 µM) and the MIC (Aspergillus niger) was over 50 mg/L. For the same compound, the MIC (Enterococcus faecalis) was 25 mg/L (≈ 40.2 µM).
